Test results taken from paper PMC12709667 (Journal of Clinical Pharmacology, 2025).

What was measured:
OATP1B3 = target: T1, OATP1B3 (Homo sapiens, UniProt Q9NPD5); assay: Transporter substrate assessment; format: in vitro ADME
T1 sequence (Q9NPD5 1-702): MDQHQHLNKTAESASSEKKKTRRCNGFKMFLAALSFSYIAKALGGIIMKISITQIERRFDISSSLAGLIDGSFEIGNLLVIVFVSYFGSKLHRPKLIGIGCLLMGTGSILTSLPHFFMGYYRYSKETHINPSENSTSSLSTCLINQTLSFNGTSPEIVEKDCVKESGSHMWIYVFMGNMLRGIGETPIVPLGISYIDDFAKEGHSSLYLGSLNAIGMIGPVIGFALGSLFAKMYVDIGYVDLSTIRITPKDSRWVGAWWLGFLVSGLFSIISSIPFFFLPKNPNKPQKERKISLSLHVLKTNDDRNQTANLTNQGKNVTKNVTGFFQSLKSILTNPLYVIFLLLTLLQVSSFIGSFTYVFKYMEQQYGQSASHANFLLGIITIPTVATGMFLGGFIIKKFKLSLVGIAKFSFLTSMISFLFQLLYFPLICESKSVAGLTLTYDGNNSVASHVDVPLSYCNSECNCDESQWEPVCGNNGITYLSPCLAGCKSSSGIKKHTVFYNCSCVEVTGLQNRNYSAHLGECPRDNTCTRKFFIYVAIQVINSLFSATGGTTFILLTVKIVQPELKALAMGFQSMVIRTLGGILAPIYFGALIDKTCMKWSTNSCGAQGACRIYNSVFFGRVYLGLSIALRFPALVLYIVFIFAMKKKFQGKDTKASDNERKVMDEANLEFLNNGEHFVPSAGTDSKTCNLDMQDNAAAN

CYP3A4 = format: in vitro ADME, human; conditions: up to 10 µM
[1] = In vitro blood/plasma partitioning; format: in vitro ADME; conditions: monkey, whole blood
Summary of the method: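 Test compound was added to rat, monkey or human whole blood and incubated, then centrifuged to obtain plasma. The plasma concentration was measured by LC-MS. It was compared with the concentration in directly spiked plasma of the same species.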

[2] = Animal and human ADME studies, summary of excretion; format: in vivo; conditions: animal and human ADME studies (Abstract)
DDI perpetrator study = format: in vivo; conditions: human, plasma, oral, 400 mg
UGT1A1 = target: T2, UGT1A1 (Homo sapiens, UniProt P22309); assay: Phase 2 enzyme substrate assessment; format: in vitro ADME
T2 sequence (P22309 26-533): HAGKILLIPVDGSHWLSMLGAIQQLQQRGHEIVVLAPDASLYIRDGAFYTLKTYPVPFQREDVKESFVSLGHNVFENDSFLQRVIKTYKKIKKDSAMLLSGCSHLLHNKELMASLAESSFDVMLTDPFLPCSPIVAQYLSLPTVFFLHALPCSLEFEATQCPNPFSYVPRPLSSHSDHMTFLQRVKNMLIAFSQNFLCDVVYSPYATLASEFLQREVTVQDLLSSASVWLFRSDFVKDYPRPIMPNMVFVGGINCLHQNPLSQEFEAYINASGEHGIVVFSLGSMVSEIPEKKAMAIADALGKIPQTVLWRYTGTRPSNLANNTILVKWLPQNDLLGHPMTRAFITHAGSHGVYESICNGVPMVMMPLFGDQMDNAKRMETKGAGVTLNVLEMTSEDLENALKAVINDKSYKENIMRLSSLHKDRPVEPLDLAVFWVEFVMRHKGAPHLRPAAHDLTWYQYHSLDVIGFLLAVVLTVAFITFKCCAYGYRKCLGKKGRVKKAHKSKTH

BCRP = target: T3, BCRP (Homo sapiens, UniProt Q9UNQ0); assay: ABC transporter inhibition, inside-out vesicles; format: in vitro ADME
T3 sequence (Q9UNQ0 1-655): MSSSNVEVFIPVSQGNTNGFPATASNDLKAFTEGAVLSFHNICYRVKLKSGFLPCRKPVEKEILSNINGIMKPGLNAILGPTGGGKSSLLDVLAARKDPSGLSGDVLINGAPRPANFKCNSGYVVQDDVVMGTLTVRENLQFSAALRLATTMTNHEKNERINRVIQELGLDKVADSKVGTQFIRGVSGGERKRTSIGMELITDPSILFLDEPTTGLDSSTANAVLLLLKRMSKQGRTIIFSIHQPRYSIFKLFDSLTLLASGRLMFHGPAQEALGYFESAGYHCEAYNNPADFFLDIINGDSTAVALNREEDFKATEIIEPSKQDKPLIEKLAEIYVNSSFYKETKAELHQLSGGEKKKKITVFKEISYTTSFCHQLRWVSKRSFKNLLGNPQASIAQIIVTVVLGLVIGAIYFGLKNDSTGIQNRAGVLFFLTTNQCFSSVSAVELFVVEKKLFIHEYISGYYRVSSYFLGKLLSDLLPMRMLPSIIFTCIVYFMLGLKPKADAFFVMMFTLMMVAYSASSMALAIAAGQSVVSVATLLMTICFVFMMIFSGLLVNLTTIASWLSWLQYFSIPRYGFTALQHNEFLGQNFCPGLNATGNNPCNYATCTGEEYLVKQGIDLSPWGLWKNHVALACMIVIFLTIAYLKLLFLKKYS
Summary of the method: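 Inhibition of human BCRP transport was measured in inside-out membrane vesicles prepared from cells overexpressing the human ABC transporter.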

UGT1A3 = target: T4, UGT1A3 (Homo sapiens, UniProt P35503); assay: Phase 2 enzyme substrate assessment; format: in vitro ADME
T4 sequence (P35503 29-534): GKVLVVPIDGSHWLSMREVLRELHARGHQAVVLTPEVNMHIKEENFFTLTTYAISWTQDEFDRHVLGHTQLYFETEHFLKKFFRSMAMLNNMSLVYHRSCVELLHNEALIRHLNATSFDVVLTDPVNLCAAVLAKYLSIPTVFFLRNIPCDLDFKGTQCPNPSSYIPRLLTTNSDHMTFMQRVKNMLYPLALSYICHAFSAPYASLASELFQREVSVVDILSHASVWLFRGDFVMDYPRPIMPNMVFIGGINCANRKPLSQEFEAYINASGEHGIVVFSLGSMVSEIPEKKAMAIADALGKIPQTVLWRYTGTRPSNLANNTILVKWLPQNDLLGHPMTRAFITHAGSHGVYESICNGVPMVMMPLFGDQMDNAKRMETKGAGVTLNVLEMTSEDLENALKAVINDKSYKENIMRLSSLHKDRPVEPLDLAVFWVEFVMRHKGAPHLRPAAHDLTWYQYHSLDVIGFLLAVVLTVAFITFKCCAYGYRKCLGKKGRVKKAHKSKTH

**Q.** For `O=c1[nH]c(=O)c(Cc2cccc(C(F)(F)F)c2)c([C@H]2CC[C@H](c3ccccc3)CC2)[nH]1` [miricorilant], which “Substrate of OATP1B3” value (OATP1B3) is on record?
**A.** Its value is “not a substrate”.

**Q.** And the “highest observed CYP3A4 induction” value (CYP3A4; one of three donors, concentration-dependent)?
**A.** Its value is 6.5 fold.

**Q.** What about the CYP3A4 induction (CYP3A4; two of three donors) of the same compound?
**A.** Its CYP3A4 induction is “no indication of CYP3A4 induction”.

**Q.** And the blood plasma ratio [1]?
**A.** The blood plasma ratio was 0.83.

**Q.** What about the “total radioactivity recovered in urine” value [2] of the same compound?
**A.** The value was < 5%.

**Q.** And the AUC (DDI perpetrator study)?
**A.** The AUC was 11.4 µg·h/mL.

**Q.** And the Cmax at 10 study day (DDI perpetrator study)?
**A.** Its Cmax at 10 study day is 0.895 µg/mL.

**Q.** What about the Tmax at 10 study day (DDI perpetrator study) of the same compound?
**A.** Its Tmax at 10 study day is 4 h.

**Q.** And the half-life at 10 study day (DDI perpetrator study)?
**A.** The half-life at 10 study day was 12.2 h.

**Q.** And the “Substrate of UGT1A1” value (UGT1A1)?
**A.** The value was “not a substrate”.

**Q.** What about the IC50 (BCRP) of the same compound?
**A.** Its IC50 is 0.48 µM.

**Q.** And the “Substrate of UGT1A3” value (UGT1A3)?
**A.** The value was “not a substrate”.
